High-throughput results deposited in PubChem BioAssay by Sanford-Burnham Center for Chemical Genomics.
Hits are enriched below; roughly 1.5% of the tested compounds scored in any of these assays.
APJ agonist: agonists of human apelin receptor APJ, primary screen, CHO-K1 cells, PathHunter beta-arrestin, luminescence | 0% DMSO wells, 100% apelin | activation, % at 20 µM | 330,000 tested, 0.11% active | AID 2520, 2010;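 active = activation more than six SD over the plate average, tested at 20 µM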
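assay system = CHO-K1 APJ beta-arrestin complementation cell line | input = cell density 1000 per well | dosing = compound 20 µM once, DMSO 1% | timing = compound 90 min 25 °C, reagent 1 h | measured by = luminescence from split beta-galactosidase complementation, Galacton Star/Emerald II substrate | read-out basis = APJ agonist activity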
EBI2 antag: EBI2 receptor antagonists, beta-arrestin recruitment, primary screen, cell-based, luminescence, 7a,25-OHC stimulation, uHTS. inhibition, % at 5 µM. G-protein coupled receptor 183 (Homo sapiens), P32249. 360,000 tested, 0.81% active. 7a,25-OHC stimulated; in the data active = inhibition above about 38%;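 note: enzyme fragment complementation signal reports receptor beta-arrestin coupling in cells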
Target sequence (P32249 whole entry, looked up, the tested form may be a part): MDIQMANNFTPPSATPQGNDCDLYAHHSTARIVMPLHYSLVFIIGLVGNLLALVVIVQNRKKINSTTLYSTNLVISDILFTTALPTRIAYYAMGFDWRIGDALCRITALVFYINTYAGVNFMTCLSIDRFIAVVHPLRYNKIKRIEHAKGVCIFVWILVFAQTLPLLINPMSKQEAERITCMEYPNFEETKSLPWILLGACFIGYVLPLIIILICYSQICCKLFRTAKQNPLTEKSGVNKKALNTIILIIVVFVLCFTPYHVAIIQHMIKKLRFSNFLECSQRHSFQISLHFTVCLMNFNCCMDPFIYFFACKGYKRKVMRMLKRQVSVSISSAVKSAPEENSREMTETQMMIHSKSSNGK
CXCR6 block: CXCR6 receptor inhibitors, primary screen, cell-based, beta-arrestin, luminescence, CHO-K1 PathHunter, 1536-well; C-X-C chemokine receptor type 6 (Homo sapiens), O00574; inhibition, % at 20 µM; 360,000 tested, 0.36% active; AID 602244, 2012; in the data active = inhibition above about 34%, passing the limit was not always enough;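 note: antagonist mode with CXCL16 agonist at 10 nM final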
APJ antagonist: antagonists of human apelin receptor APJ, primary screen, CHO-K1 cells, beta-arrestin complementation, luminescence. inhibition, % at 20 µM. 330,000 tested, 0.32% active;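 active = inhibition above about 40% at 20 µM, limit read from the data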;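 note: cells challenged with 10 nM apelin-13 agonist together with compound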
CCR6 antag: CCR6 receptor antagonists, primary screen, cell-based, CHO-K1, luminescence, beta-arrestin, uHTS; C-C chemokine receptor type 6 (Homo sapiens), P51684; 340,000 tested, 0.49% active; inhibition, % at 20 µM; CHO-K1 CCR6 PathHunter beta-arrestin, CCL20-stimulated;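 active = compounds whose inhibition of the agonist-driven luminescence signal at 20 µM reaches about 50%, limit read from the data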;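 note: cells stimulated with CCL20 at 14 nM final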
EBI2 antag conf: EBI2 antagonist hit retest, beta-arrestin, confirmation, cell-based, single concentration, luminescence, 7a,25-OHC stimulation. shares compounds with EBI2 antag. 7a,25-OHC antagonism. inhibition, % at 5 µM. 2,400 tested, 29% active. AID 651997, 2013;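 active = inhibition of at least 50%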
EBI2 ag: EBI2 agonist activity of antagonist hits, confirmation, counter-screen for EBI2 antagonist project, cell-based, single concentration, agonist mode, luminescence. shares compounds with EBI2 antag. EBI2-expressing cells, 60 min; 0% vehicle, 100% 7α,25-dihydroxycholesterol control. activation, % at 5 µM. 2,400 tested, under 10 active. AID 652000, 2013;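 active = activation of at least 50%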
bGal cs: E. coli beta-galactosidase enzyme inhibition, confirmation, counter-screen for EBI2 antagonist project, biochemical, luminescence, single concentration | inhibition, % at 5 µM | purified beta-galactosidase, luminescent Galacton Star, 15 min | shares compounds with EBI2 antag | 2,400 tested, 1% active;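 active = replicate-average signal at least 3 plate SD below neutral wells, shown as high inhibition, flagging enzyme-inhibiting false positives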;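 note: higher means stronger loss of beta-gal luminescence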
Of the large screens only hits and unclear results are named; the others gave an inactive call (follow-up assays come after a bar, where shown).

CNc1ccc(C(=O)N2CCN(S(=O)(=O)c3ccc4c(c3)OCCCO4)CC2)cc1[N+](=O)[O-]	EBI2 antag 47.5 | EBI2 antag conf inactive | EBI2 ag inactive | bGal cs inactive
CC(C)(C)C1CCC(=O)N(CCOc2ccccc2)CC1 (stereo not drawn)	EBI2 antag 52 | EBI2 antag conf inactive | EBI2 ag inactive | bGal cs inactive
CCOc1ccc(OCC(=O)N2CCC3(CC2)CC(=O)c2ccccc2O3)cc1	EBI2 antag 84.4 | EBI2 antag conf 51.7 | EBI2 ag inactive | bGal cs inactive
COC(=O)c1ccc2nc(-c3ccc(C#N)cc3)c(Cc3ccsc3)n2c1	EBI2 antag 63.4 (no result: APJ agonist, APJ antagonist, CCR6 antag) | EBI2 antag conf 51.7 | EBI2 ag inactive | bGal cs inactive
CC(C)(C)CC(C)(C)c1ccc(O)c(Cc2ccc(Cl)cc2Cl)c1	EBI2 antag 75 (no result: APJ agonist, APJ antagonist) | EBI2 antag conf inactive | EBI2 ag inactive | bGal cs inactive
CSCc1ccc(C(=O)NCc2ccc(C)cc2)cc1	EBI2 antag 64 | EBI2 antag conf inactive | EBI2 ag inactive | bGal cs inactive
Cc1cccc(NC(=O)CN2C(=O)N/C(=C/c3ccc(C)o3)C2=O)c1	none (no result: APJ agonist, APJ antagonist)
CC(C)CNS(=O)(=O)c1ccc(Br)cc1N1CCC[C@@H]1CO	none (no result: APJ agonist, APJ antagonist)
CC(=O)N1N=C(c2ccc(Br)cc2)CC1c1ccc(Br)cc1 (stereo not drawn)	none (no result: APJ agonist, APJ antagonist, CCR6 antag)
O=C(N/N=C/c1ccc(-c2cccc([N+](=O)[O-])c2)o1)c1cccs1	none
CCOc1ccc2nc(COC(=O)c3ccncc3)c(C(=O)c3ccccc3)[n+]([O-])c2c1	EBI2 antag 45 | EBI2 antag conf inactive | EBI2 ag inactive | bGal cs inactive
CC(C)(C)OC(=O)Nc1ccccc1-n1nnnc1C(C(=O)c1ccc(F)cc1)N1CCN(c2ccccn2)CC1 (stereo not drawn)	none (no result: APJ agonist, CXCR6 block, APJ antagonist, CCR6 antag)
CCc1ccc(OCC(O)CN2CCC(CN3C(=O)c4cccc5cccc(c45)C3=O)CC2)cc1 (stereo not drawn)	EBI2 antag 60 | EBI2 antag conf inactive | EBI2 ag inactive | bGal cs inactive
Cn1c(C(=O)N2CCN(c3ccccc3)CC2)cc2cc(Cl)ccc21	EBI2 antag 44.2 | EBI2 antag conf inactive | EBI2 ag inactive | bGal cs inactive
COc1cccc(OCC(=O)N2CCC3(CC2)CC(=O)c2ccccc2O3)c1	none
COc1ccc(/C=C/C(=O)Nc2ccc(-n3nncc3-c3ccccc3)cc2)cc1OC	EBI2 antag 61.3 | EBI2 antag conf inactive | EBI2 ag inactive | bGal cs inactive
Cc1ccc(C2CCN(C(=O)Nc3ccc(F)cc3)C2)cc1 (stereo not drawn)	EBI2 antag 71 | EBI2 antag conf 54 | EBI2 ag inactive | bGal cs inactive
COc1ccccc1N(CC(=O)NCCSc1ccc(Cl)cc1)S(C)(=O)=O	EBI2 antag 80.1 | EBI2 antag conf 62.3 | EBI2 ag inactive | bGal cs inactive
COc1cccc(N2CCN(C(=O)CN(C)S(=O)(=O)c3ccc4c(c3)c(=O)n(C)c(=O)n4C)CC2)c1	none
C=CCOc1ccc(C2C(C(=O)c3ccco3)=C(O)C(=O)N2CCCN(CC)CC)cc1 (stereo not drawn)	none
COc1ccc(C(=O)C2CCN(C(=O)Nc3ccc(C)cc3)CC2)cc1	EBI2 antag 49 | EBI2 antag conf inactive | EBI2 ag inactive | bGal cs inactive
C=CCN1C(=O)/C(=C/c2ccccc2)S/C1=N/c1nccs1	EBI2 antag 57.1 | EBI2 antag conf inactive | EBI2 ag inactive | bGal cs inactive
O=C(N/N=C/c1cccc(OCc2ccccc2)c1)c1ccc(Br)cc1	EBI2 antag 36.5 | EBI2 antag conf inactive | EBI2 ag inactive | bGal cs inactive
CC(C)C[C@@H](CN1CCC[C@H]1CN1C(=O)C(=O)NC[C@@H]1Cc1ccccc1)N1C[C@H](Cc2ccccc2)N(CC2CCCCCC2)C(=O)C1=O	none (no result: APJ agonist, APJ antagonist, CCR6 antag)
C[C@@H]1CN([C@H](C)CO)C(=O)c2cc(Br)cnc2O[C@@H]1CN(C)C(=O)C1CCOCC1	none (no result: APJ agonist, APJ antagonist, CCR6 antag)
Cc1ccc(S(=O)(=O)NCC(C)n2nc(C)nc2C)cc1 (stereo not drawn)	none
CCCCCCNC(=O)CNC(=S)N(Cc1cccs1)C1CCCCC1	none
CC(=O)Nc1ccc(NC(=O)CN2C(=O)COc3ccc(S(=O)(=O)N4CCOCC4)cc32)cc1	none
COc1ccc(Cc2c(-c3cccc(Cl)c3)nc3ccc(C)cn23)c(C)c1	none (no result: APJ agonist, APJ antagonist, CCR6 antag)
CN(C(=O)c1cccc(NC(=O)Cc2ccc(NC(=O)C3CCN(S(=O)(=O)c4cccc([N+](=O)[O-])c4)CC3)cc2)c1)C1CCC1	EBI2 antag 77 (no result: APJ agonist, APJ antagonist) | EBI2 antag conf inactive | EBI2 ag inactive | bGal cs inactive
O=C(Nc1ccc(Cl)cc1)N1CCC(c2nc(-c3ccc(F)cc3)no2)CC1	EBI2 antag 53 | EBI2 antag conf inactive | EBI2 ag inactive | bGal cs inactive
CN(CC(=O)Nc1ccc(Cl)c(C(F)(F)F)c1)C(=O)C1CCC1	none
O=S(=O)(c1ccc(NC(=S)N2CCCCC2CO)cc1)N1CCOCC1 (stereo not drawn)	none (no result: APJ agonist, APJ antagonist, CCR6 antag)
Cc1ccc(CN(C(=O)COc2cccc(C)c2C)C2CCS(=O)(=O)C2)o1 (stereo not drawn)	none
O=C(Nc1cccnc1)/C(N=Nc1ccc(Cl)c(C(F)(F)F)c1)=C(\O)c1ccccc1	none
N#Cc1cc(-c2ccc(Cl)cc2)cn(Cc2c(Cl)cccc2Cl)c1=O	EBI2 antag 45.5 | EBI2 antag conf inactive | EBI2 ag inactive | bGal cs inactive
CCOc1cc(/C=N/NC(=O)c2ccc(CN3CCOCC3)cc2)ccc1OCc1ccccc1	EBI2 antag 55.4 | EBI2 antag conf 60.4 | EBI2 ag inactive | bGal cs inactive
O=C(c1ccc2ccccc2c1)N1CCN(c2ccc(C(F)(F)F)cn2)CC1	EBI2 antag 85.2 | EBI2 antag conf 71.3 | EBI2 ag inactive | bGal cs inactive
Cc1ccc(/C=C/C(=O)NCCCc2ccccc2)cc1	EBI2 antag 48.8 | EBI2 antag conf inactive | EBI2 ag inactive | bGal cs inactive
Cc1cccn2c(=O)c3cc(C(=O)NC4CCCC4)c(=N)n(Cc4ccc(F)cc4)c3nc12	none
O=C(NC1CCCCC1)C(CCc1ccccc1)N1CCc2ccccc2C1 (stereo not drawn)	none (no result: APJ agonist, APJ antagonist, CCR6 antag)
